Experimental data taken from ChEMBL document CHEMBL3860041, “Synthesis, biological evaluation and molecular modeling study of some new methoxylated 2-benzylthio-quinazoline-4(3H)-ones as nonclassical antifolates” (Bioorg Med Chem Lett, 2016).

Key:
Type in all cases: functional
[1] = Growth inhibition of human OVCAR8 cells at 10 uM after 48 hrs by SRB assay relative to control; conditions: OVCAR-8, 48 h, read-out: GI
In short: (§1)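 NCI 60-cell-line panel, nine tumor subpanels; compounds tested at a single dose of 10 μM in the primary screen.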

[2] = Growth inhibition of human NCI/ADR-RES cells at 10 uM after 48 hrs by SRB assay relative to control; conditions: read-out: GI; in short: as §1
[3] = Growth inhibition of human COLO205 cells at 10 uM after 48 hrs by SRB assay relative to control; conditions: COLO 205, 48 h, read-out: GI; in short: as §1
[4] = Growth inhibition of human NCI-H522 cells at 10 uM after 48 hrs by SRB assay relative to control; conditions: NCI-H522, 48 h, read-out: GI; in short: as §1
[5] = Growth inhibition of human MDA-MB-435 cells at 10 uM after 48 hrs by SRB assay relative to control; conditions: MDA-MB-435, 48 h, read-out: GI; in short: as §1
[6] = Growth inhibition of human U251 cells at 10 uM after 48 hrs by SRB assay relative to control; conditions: U-251, 48 h, read-out: GI
In short: (§2)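 Primary screen across the full NCI 60 human tumour cell line panel, which covers nine tumour subpanels. A single dose of 10 μM was applied to each line, and growth was recorded for each cell line.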

[7] = Growth inhibition of human KM12 cells at 10 uM after 48 hrs by SRB assay relative to control; conditions: KM12, 48 h, read-out: GI; in short: as §1
[8] = Growth inhibition of human SKOV3 cells at 10 uM after 48 hrs by SRB assay relative to control; conditions: SK-OV-3, 48 h, read-out: GI; in short: as §2
[9] = Growth inhibition of human MDA-MB-231 cells at 10 uM after 48 hrs by SRB assay relative to control; conditions: MDA-MB-231, 48 h, read-out: GI; in short: as §1
[10] = Growth inhibition of human MALME-3M cells at 10 uM after 48 hrs by SRB assay relative to control; conditions: read-out: GI; in short: as §1
[11] = Growth inhibition of human HCC2998 cells at 10 uM after 48 hrs by SRB assay relative to control; conditions: HCC 2998, 48 h, read-out: GI; in short: as §1
[12] = Growth inhibition of human HOP62 cells at 10 uM after 48 hrs by SRB assay relative to control; conditions: HOP-62, 48 h, read-out: GI; in short: as §1
[13] = Growth inhibition of human MDA-MB-468 cells at 10 uM after 48 hrs by SRB assay relative to control; conditions: MDA-MB-468, 48 h, read-out: GI; in short: as §1
[14] = Growth inhibition of human RXF393 cells at 10 uM after 48 hrs by SRB assay relative to control; conditions: RXF 393, 48 h, read-out: GI; in short: as §1
[15] = Growth inhibition of human NCI-322M cells at 10 uM after 48 hrs by SRB assay relative to control; conditions: read-out: GI; in short: as §1
[16] = Growth inhibition of human NCI-H460 cells at 10 uM after 48 hrs by SRB assay relative to control; conditions: NCI-H460, 48 h, read-out: GI; in short: as §1
[17] = Growth inhibition of human Hs 578T cells at 10 uM after 48 hrs by SRB assay relative to control; conditions: read-out: GI; in short: as §1
[18] = Growth inhibition of human OVCAR5 cells at 10 uM after 48 hrs by SRB assay relative to control; conditions: OVCAR-5, 48 h, read-out: GI; in short: as §1
[19] = Growth inhibition of human M14 cells at 10 uM after 48 hrs by SRB assay relative to control; conditions: M14, 48 h, read-out: GI; in short: as §1
[20] = Growth inhibition of human A549 cells at 10 uM after 48 hrs by SRB assay relative to control; conditions: A549, 48 h, read-out: GI; in short: as §1
[21] = Growth inhibition of human SK-MEL-2 cells at 10 uM after 48 hrs by SRB assay relative to control; conditions: SK-MEL-2, 48 h, read-out: GI; in short: as §2
[22] = Growth inhibition of human 786-0 cells at 10 uM after 48 hrs by SRB assay relative to control; conditions: 786-0, 48 h, read-out: GI; in short: as §1
[23] = Growth inhibition of human HCT15 cells at 10 uM after 48 hrs by SRB assay relative to control; conditions: HCT-15, 48 h, read-out: GI; in short: as §1
[24] = Growth inhibition of human PC3 cells at 10 uM after 48 hrs by SRB assay relative to control; conditions: PC-3, 48 h, read-out: GI; in short: as §1
[25] = Growth inhibition of human T47D cells at 10 uM after 48 hrs by SRB assay relative to control; conditions: read-out: GI; in short: as §2
[26] = Growth inhibition of human HL-60(TB) cells at 10 uM after 48 hrs by SRB assay relative to control; conditions: HL-60, 48 h, read-out: GI
In short: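 NCI disease-oriented human tumour cell line screen: primary single-dose assay at 10 μM across the full 60-cell-line panel spanning nine tumour subpanels.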

[27] = Growth inhibition of human SF295 cells at 10 uM after 48 hrs by SRB assay relative to control; conditions: SF-295, 48 h, read-out: GI; in short: as §1
[28] = Growth inhibition of human SN12C cells at 10 uM after 48 hrs by SRB assay relative to control; conditions: read-out: GI; in short: as §2

Compound	inhibition of growth at 10 µM [1] [%]	inhibition of growth at 10 µM [2] [%]	inhibition of growth at 10 µM [3] [%]	inhibition of growth at 10 µM [4] [%]	inhibition of growth at 10 µM [5] [%]	inhibition of growth at 10 µM [6] [%]	inhibition of growth at 10 µM [7] [%]	inhibition of growth at 10 µM [8] [%]	inhibition of growth at 10 µM [9] [%]	inhibition of growth at 10 µM [10] [%]	inhibition of growth at 10 µM [11] [%]	inhibition of growth at 10 µM [12] [%]	inhibition of growth at 10 µM [13] [%]	inhibition of growth at 10 µM [14] [%]	inhibition of growth at 10 µM [15] [%]	inhibition of growth at 10 µM [16] [%]	inhibition of growth at 10 µM [17] [%]	inhibition of growth at 10 µM [18] [%]	inhibition of growth at 10 µM [19] [%]	inhibition of growth at 10 µM [20] [%]	also measured
COc1ccc(CSc2nc3cc(OC)c(OC)cc3c(=O)n2-c2ccc(OC)cc2OC)cc1	10.8	20.5	< 10	31.4	38	< 10	21.9	< 10	24.6	17.4	< 10	< 10	25.7	24.5	19.4	< 10	13.3	< 10	< 10	19.2	inhibition of growth at 10 µM [21]: < 10%; inhibition of growth at 10 µM [22]: < 10%; inhibition of growth at 10 µM [23]: 19.4%; inhibition of growth at 10 µM [24]: 44.4%; inhibition of growth at 10 µM [25]: 24.4%; inhibition of growth at 10 µM [26]: < 10%; inhibition of growth at 10 µM [27]: 10.4%; inhibition of growth at 10 µM [28]: < 10%
COc1ccc(-n2c(SCc3cc(OC)c(OC)c(OC)c3)nc3ccc(Cl)cc3c2=O)cc1	13.7	10.7	< 10	16.7	12.4	< 10	18.7	< 10	36.8	< 10	< 10	< 10	13.4	25.9	< 10	10.3	13.9	10.5	< 10	20.2	inhibition of growth at 10 µM [21]: < 10%; inhibition of growth at 10 µM [22]: < 10%; inhibition of growth at 10 µM [23]: 19.3%; inhibition of growth at 10 µM [24]: 37.7%; inhibition of growth at 10 µM [25]: 23.9%; inhibition of growth at 10 µM [26]: < 10%; inhibition of growth at 10 µM [27]: 16.7%; inhibition of growth at 10 µM [28]: 18.3%
COc1cc(CSc2nc3ccc(Cl)cc3c(=O)n2-c2ccccc2)cc(OC)c1OC	15.7	24.5	15.5	61.6	75.6	11.4	50.2	< 10	37	23.5	20	28	42.7	31.1	14.3	< 10	< 10	15.4	< 10	26.1	inhibition of growth at 10 µM [21]: 22.5%; inhibition of growth at 10 µM [22]: 10.7%; inhibition of growth at 10 µM [23]: 47.5%; inhibition of growth at 10 µM [24]: 26.8%; inhibition of growth at 10 µM [25]: 29.1%; inhibition of growth at 10 µM [26]: < 10%; inhibition of growth at 10 µM [27]: 15.8%; inhibition of growth at 10 µM [28]: 24%
